{"source": "ChEMBL document CHEMBL3091329", "about": "“Discovery of tetrahydroisoquinoline-based CXCR4 antagonists” (ACS Med Chem Lett, 2013)", "key": {"[1]": {"test": "Cytotoxicity against human PBMC assessed as cell viability by MTS assay", "assay_type": "cell-based", "conditions": "read-out: TC50 (the source's name)"}, "[2]": {"biological_target": "C-C chemokine receptor type 5 (Homo sapiens) (UniProt P51681)", "sequence (P51681 whole entry, looked up)": "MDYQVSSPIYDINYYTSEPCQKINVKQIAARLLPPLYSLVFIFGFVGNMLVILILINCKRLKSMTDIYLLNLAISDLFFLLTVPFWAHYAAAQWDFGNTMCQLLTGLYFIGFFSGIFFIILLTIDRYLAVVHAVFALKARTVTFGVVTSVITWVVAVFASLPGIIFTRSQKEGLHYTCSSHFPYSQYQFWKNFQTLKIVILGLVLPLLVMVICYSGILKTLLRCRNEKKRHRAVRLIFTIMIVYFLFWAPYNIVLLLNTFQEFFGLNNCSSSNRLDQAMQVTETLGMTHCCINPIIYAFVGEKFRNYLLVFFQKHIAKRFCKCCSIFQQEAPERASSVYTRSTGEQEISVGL", "test": "Inhibition of CCR5 (unknown origin) at 10 uM relative to control"}, "[3]": {"biological_target": "C-X-C chemokine receptor type 6 (Homo sapiens) (UniProt O00574)", "sequence (O00574 whole entry, looked up)": "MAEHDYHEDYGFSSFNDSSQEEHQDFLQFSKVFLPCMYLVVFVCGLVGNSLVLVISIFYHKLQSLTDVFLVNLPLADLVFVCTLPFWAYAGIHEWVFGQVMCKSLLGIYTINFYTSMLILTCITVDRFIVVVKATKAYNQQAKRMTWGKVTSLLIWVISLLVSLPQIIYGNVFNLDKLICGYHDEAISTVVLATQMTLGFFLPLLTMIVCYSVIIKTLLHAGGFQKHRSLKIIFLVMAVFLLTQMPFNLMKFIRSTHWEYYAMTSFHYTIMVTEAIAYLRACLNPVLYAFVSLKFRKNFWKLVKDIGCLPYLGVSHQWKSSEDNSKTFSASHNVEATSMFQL", "test": "Inhibition of CXCR6 (unknown origin) at 10 uM relative to control"}, "[4]": {"biological_target": "T1, C-C chemokine receptor type 7 (Homo sapiens) (UniProt P32248)", "T1 sequence (whole entry)": "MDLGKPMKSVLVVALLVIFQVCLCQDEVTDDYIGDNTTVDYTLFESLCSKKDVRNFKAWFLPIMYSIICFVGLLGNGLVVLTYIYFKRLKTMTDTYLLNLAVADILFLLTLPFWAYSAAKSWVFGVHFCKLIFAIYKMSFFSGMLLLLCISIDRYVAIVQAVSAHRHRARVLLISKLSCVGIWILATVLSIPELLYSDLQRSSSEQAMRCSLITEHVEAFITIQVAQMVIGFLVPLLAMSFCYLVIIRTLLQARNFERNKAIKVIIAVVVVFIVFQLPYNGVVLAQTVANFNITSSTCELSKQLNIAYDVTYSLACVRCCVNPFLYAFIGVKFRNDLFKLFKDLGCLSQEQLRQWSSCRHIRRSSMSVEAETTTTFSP", "test": "Inhibition of CCR7 (unknown origin) at 10 uM relative to control"}, "[5]": {"biological_target": "T2, C-C chemokine receptor type 3 (Homo sapiens) (UniProt P51677)", "T2 sequence (whole entry)": "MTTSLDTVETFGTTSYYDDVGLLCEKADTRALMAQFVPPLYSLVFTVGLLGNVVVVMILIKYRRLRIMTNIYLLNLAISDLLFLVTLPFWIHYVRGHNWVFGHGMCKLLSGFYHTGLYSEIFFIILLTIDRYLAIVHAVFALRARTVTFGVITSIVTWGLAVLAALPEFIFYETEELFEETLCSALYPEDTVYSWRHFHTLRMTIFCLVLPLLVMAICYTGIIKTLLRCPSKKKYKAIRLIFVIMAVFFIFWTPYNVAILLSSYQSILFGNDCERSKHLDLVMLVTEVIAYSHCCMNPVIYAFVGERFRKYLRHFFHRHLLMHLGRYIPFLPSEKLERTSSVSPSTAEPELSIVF", "test": "Inhibition of CCR3 (unknown origin) at 10 uM relative to control"}, "Plasma": {"tested_on": "Plasma", "test": "Plasma concentration in Harlan C57BL/6 mouse at 5 to 20 mg/kg, sc after 6 to 8 hrs by LC/MS/MS analysis", "assay_type": "ADME, organism-based", "set-up": "route subcutaneous", "conditions": "in vivo", "procedure,_shortened": "(§1)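 Harlan mice were given a single subcutaneous dose at 5, 10 or 20 mg/kg. Blood was sampled at multiple time points over about 8 h, and each sample was used for both total circulating WBC count and plasma drug level. Counts and concentrations were plotted against time for each dose.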"}, "[6]": {"test": "AUC (0 to infinity) in jugular pre-cannulated CRL Sprague-Dawley rat at 10 mg/kg, po", "assay_type": "ADME, organism-based", "set-up": "dose 10 mg/kg, route oral, time infinity", "conditions": "plasma"}, "[7]": {"test": "Plasma concentration in Harlan C57BL/6 mouse at 5 mg/kg, sc after 1 hr by LC/MS/MS analysis", "assay_type": "ADME, organism-based", "set-up": "dose 5 mg/kg, route subcutaneous", "procedure,_shortened": "as §1"}, "Liver microsome": {"tested_on": "Liver microsome", "test": "Intrinsic clearance in human liver microsomes at 1 uM incubated for 3 mins prior to NADPH addition by LC-MS/MS analysis", "assay_type": "ADME", "conditions": "0.05 h"}, "[8]": {"biological_target": "T3, C-X-C chemokine receptor type 1 (Homo sapiens) (UniProt P25024)", "T3 sequence (whole entry)": "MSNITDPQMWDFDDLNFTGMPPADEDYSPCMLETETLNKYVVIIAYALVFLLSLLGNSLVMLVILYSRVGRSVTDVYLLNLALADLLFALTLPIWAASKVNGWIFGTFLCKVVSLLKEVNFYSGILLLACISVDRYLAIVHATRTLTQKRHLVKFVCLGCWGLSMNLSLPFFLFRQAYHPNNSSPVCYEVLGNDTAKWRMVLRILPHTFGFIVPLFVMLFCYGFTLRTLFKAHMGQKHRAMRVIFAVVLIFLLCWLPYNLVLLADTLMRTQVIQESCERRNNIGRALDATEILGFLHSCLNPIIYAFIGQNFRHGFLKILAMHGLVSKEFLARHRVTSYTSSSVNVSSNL", "test": "Inhibition of CXCR1 (unknown origin) at 10 uM relative to control"}, "[9]": {"test": "Elimination half life in jugular pre-cannulated Harlan Sprague-Dawley rat at 2 mg/kg, iv", "assay_type": "ADME, organism-based", "set-up": "dose 2 mg/kg, route intravenous", "conditions": "in vivo, read-out: beta t1/2 (converted)"}, "[10]": {"biological_target": "T4, C-X-C chemokine receptor type 5 (Homo sapiens) (UniProt P32302)", "T4 sequence (whole entry)": "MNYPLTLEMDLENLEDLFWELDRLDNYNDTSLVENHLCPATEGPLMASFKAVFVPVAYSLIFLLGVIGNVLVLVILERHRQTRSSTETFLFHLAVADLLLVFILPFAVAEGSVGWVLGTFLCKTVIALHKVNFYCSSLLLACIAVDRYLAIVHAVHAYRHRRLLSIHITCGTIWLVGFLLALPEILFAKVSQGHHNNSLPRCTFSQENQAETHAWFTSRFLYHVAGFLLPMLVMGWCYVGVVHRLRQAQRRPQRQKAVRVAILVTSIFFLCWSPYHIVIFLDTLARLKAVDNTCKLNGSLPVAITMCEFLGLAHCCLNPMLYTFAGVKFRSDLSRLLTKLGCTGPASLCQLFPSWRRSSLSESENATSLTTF", "test": "Inhibition of CXCR5 (unknown origin) at 10 uM relative to control"}, "[11]": {"test": "Aqueous solubility in PBS at 7.4 after 90 mins by nephelometric analysis", "assay_type": "physicochemical", "conditions": "pH 7.4"}, "[12]": {"biological_target": "T5, C-C chemokine receptor type 4 (Homo sapiens) (UniProt P51679)", "T5 sequence (whole entry)": "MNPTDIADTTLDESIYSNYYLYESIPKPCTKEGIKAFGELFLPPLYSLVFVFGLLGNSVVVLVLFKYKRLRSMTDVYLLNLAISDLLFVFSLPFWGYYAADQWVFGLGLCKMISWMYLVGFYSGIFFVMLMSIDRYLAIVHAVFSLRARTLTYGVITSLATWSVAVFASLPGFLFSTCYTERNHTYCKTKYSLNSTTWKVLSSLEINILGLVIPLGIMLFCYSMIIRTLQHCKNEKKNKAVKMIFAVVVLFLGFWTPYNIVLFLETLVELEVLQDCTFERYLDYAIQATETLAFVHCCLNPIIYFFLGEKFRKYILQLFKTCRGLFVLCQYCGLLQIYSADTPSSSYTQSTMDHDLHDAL", "test": "Inhibition of CCR4 (unknown origin) at 10 uM relative to control"}, "[13]": {"test": "Half life in rat liver microsomes at 1 uM incubated for 3 mins prior to NADPH addition by LC-MS/MS analysis", "assay_type": "ADME"}}}
{"smiles": "NCCCCN(C[C@H]1Cc2ccccc2CN1)[C@H]1CCCc2cccnc21", "values": [{"measurement": "CC50", "setting": "[1]", "value": 47, "unit": "µM"}, {"measurement": "inhibition", "setting": "[2]", "value": "< 10", "unit": "%"}, {"measurement": "inhibition", "setting": "[3]", "value": "< 10", "unit": "%"}, {"measurement": "inhibition", "setting": "[4]", "value": "< 10", "unit": "%"}, {"measurement": "inhibition", "setting": "[5]", "value": "< 10", "unit": "%"}, {"measurement": "Cp", "setting": "Plasma", "value": 87, "unit": "ng/mL"}, {"measurement": "AUC(0-inf)", "setting": "[6]", "value": 328, "unit": "ng·h/mL"}, {"measurement": "concentration at 1 h", "setting": "[7]", "value": 725, "unit": "ng/mL"}, {"measurement": "CLH", "setting": "Liver microsome", "value": "< 20", "unit": "µL/min/mg"}, {"measurement": "inhibition", "setting": "[8]", "value": "< 10", "unit": "%"}, {"measurement": "half-life", "setting": "[9]", "value": 72, "unit": "min"}, {"measurement": "inhibition", "setting": "[10]", "value": "< 10", "unit": "%"}, {"measurement": "solubility kinetic at […]", "setting": "[11]", "value": "> 274", "unit": "µM"}, {"measurement": "inhibition", "setting": "[12]", "value": "< 10", "unit": "%"}, {"measurement": "half-life at 1 µM", "setting": "[13]", "value": 39, "unit": "min"}]}
